The source of these data is ChEMBL document CHEMBL1157913, “Development of a new generation of 4-aminoquinoline antimalarial compounds using predictive pharmacokinetic and toxicology models” (J Med Chem, 2010).

Data set [1] can be described thus: Permeability by PAMPA assay at pH 7.4. The data set is classed as ADME. In short, it runs like this: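 Double-sink PAMPA, GIT-0 lipid-coated filter. Donor 50 μM final (from DMSO stock) at pH 5.0, 6.2 or 7.4; acceptor pH 7.4. Stirred 30 min (40 μm aqueous boundary layer), constant humidity. Both compartments read by UV absorbance 250–500 nm; Pe (cm/s) calculated, four wells per pH, mean ± SD.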
For orientation: In PAMPA a lipid-coated filter parts donor from acceptor wells.

A short description of data set [2]: Permeability by PAMPA assay at pH 6.2. It is filed as ADME.
Data set [3] in a line: Tmax in CD1 mouse at 50 mg/kg, po. The data set is classed as ADME, organism-based. The arrangement: dose 50 mg/kg, route oral. Conditions: in vivo. In short, it runs like this: (§1)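 Male CD-1 mice given one 50 mg/kg oral gavage dose (n = 3), vehicle 0.9% saline or 5% DMSO/95% PEG300 depending on compound. Retro-orbital blood into EDTA under isoflurane at 15, 30, 60 min and 2, 4, 8, 10, 24, 48 h (3 mice per time point). Plasma analysed by LC-MS/MS; AUC0-t, Cmax, Tmax, t1/2 derived by noncompartmental software.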

Data set [4] in a line: Cmax in CD1 mouse at 50 mg/kg, po. The arrangement: dose 50 mg/kg, route oral. Particulars: in vivo. The data set is classed as ADME, organism-based. In short, it runs like this: as §1
Data set [5] in a line: AUClast in CD1 mouse at 50 mg/kg, po. It is filed as ADME, organism-based. The arrangement: time 0 - last, dose 50 mg/kg, route oral. Particulars: plasma. In short, it runs like this: as §1
The nature of data set [6]: Permeability by PAMPA assay at pH 5.0. It is filed as ADME.
Data set [7] is described as follows: Toxicity in po dosed CD1 mouse administered qd for 7 days. The data set is classed as organism-based. Particulars: in vivo. Put shortly: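 Male and female CD-1 mice (6–8 weeks, n = 5/sex/dose group) received oral gavage once daily for 7 days at 50, 100, 200 or 100, 200, 400 mg/kg/day, depending on the article. The article was suspended daily in 5% DMSO:95% PEG 300, and vehicle-treated animals served as controls. Body weights were taken predose, on day 4 and on day 8. Day-8 retro-orbital blood went to hematology and serum chemistry, followed by necropsy with histopathology and organ weights. MTD was estimated.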

The structures appear in SMILES notation.

For orientation: Tmax means the time from dosing to the highest level. As a reminder, the Cmax is the highest concentration seen after dosing. For orientation: AUC(0-t) means the area under the concentration-time curve up to a stated or last time point. A high value points to more exposure. For the compound `CCCN(CCCNc1ccnc2cc(Cl)ccc12)CC1CC1`, the permeability turned out to be 1109 ×10⁻⁶ cm/s in data set [1] and 2 ×10⁻⁶ cm/s in data set [2]. Besides, the Tmax in data set [3] was 30 min. This compound also displayed a peak concentration (Cmax) in data set [4] of 437 nM. For the same compound, in data set [5], the AUC(0-t) was 6.79 µM·h.
As to `Clc1ccc2c(NCCCNCc3cccc4c3OCO4)ccnc2c1`, the permeability in data set [1] was 2400 ×10⁻⁶ cm/s; in data set [2], 979 ×10⁻⁶ cm/s; in data set [6] it was 19 ×10⁻⁶ cm/s. Further, in data set [3], the Tmax was 120 min. Also, the peak level in data set [4] (Cmax) was 240 nM. In data set [5], this compound returned an AUC(0-t) of 2.03 µM·h. Also, in data set [7], the MTD at 168 h was 100 mg/kg.
`CCN(CC)CCCC(C)Nc1ccnc2cc(Oc3ccccc3)ccc12` (stereo not drawn): in data set [3], the Tmax came out at 30 min. The same compound had a Cmax in data set [4] of 261 nM. In addition, the AUC(0-t) in data set [5] came out at 0.726 µM·h.
On to `CCN(CC)CCCC(C)Nc1ccnc2cc(Cl)ccc12` (stereo not drawn) [CHLOROQUINE], for which the values for the permeability in data set [1] and in data set [2] were 775 ×10⁻⁶ cm/s and 51 ×10⁻⁶ cm/s, respectively. Also, the Tmax in data set [3] stood at 30 min. The same compound showed a Cmax in data set [4] of 444 nM. For the same compound, the exposure AUC(0-t) in data set [5] was 2.64 µM·h.
As to `CCN(CC)CCCC(C)Nc1ccnc2cc(C(F)(F)F)ccc12` (stereo not drawn), the permeability is recorded as 2704 ×10⁻⁶ cm/s in data set [1], 235 ×10⁻⁶ cm/s in data set [2] and 2 ×10⁻⁶ cm/s in data set [6].
`COc1cccc(CNCCCNc2ccnc3cc(Cl)ccc23)c1O` showed a permeability in data set [1] of 1363 ×10⁻⁶ cm/s. Further, the Tmax in data set [3] came to 240 min. In data set [4], this compound registered a maximum concentration (Cmax) of 65.9 nM. The compound further showed an AUC(0-t) in data set [5] of 0.62 µM·h. In data set [7], this compound registered an MTD at 168 h of 400 mg/kg.
